ChEMBL document CHEMBL4265991

Columns and labels:
[1] = substrate: COc1c(C)c2c(c(O)c1C/C=C(\C)CCC(=O)O)C(=O)OC2; conditions: Cryptococcus neoformans; 0.156 uM
[2] = compound: COc1ccccc1-c1nnc(SC2=CS(=O)(=O)c3ccccc32)o1; assay: (§1) Inhibition of recombinant Cryptococcus neoformans His-tagged IMPDH expressed in Escherichia coli BL21 (DE3) at 10 uM assessed as Kcat for substrate using IMP as fixed substrate at 500 uM and NAD as second substrate with varying concentrations of 31.25 to 1300 uM (reference value: 21.5 /s)
Method in brief: (§2)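 Recombinant C. neoformans IMPDH, 100 nM final, reaction started by adding enzyme. NADH production monitored at 340 nm. Inhibitor series ran from 20 to 0.31 µM; MPA tested at 312 to 39 nM. Km and Vmax fitted to the Michaelis–Menten equation; inhibition type taken from shifts in Km and Vmax.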

[3] = compound: O=S1(=O)C=C(Sc2nnc(-c3ccccc3)o2)c2ccccc21; assay: as §1
Method in brief: as §2

[4] = substrate: COc1c(C)c2c(c(O)c1C/C=C(\C)CCC(=O)O)C(=O)OC2; conditions: Cryptococcus neoformans; 0.156 uM; remark: listed apart in the source
[5] = substrate: COc1c(C)c2c(c(O)c1C/C=C(\C)CCC(=O)O)C(=O)OC2; conditions: Cryptococcus neoformans; 0.078 uM
[6] = compound: COc1ccccc1-c1nnc(SC2=CS(=O)(=O)c3ccccc32)o1; assay: (§3) Inhibition of recombinant Cryptococcus neoformans His-tagged IMPDH expressed in Escherichia coli BL21 (DE3) at 2.5 uM assessed as Kcat for substrate using NAD as fixed substrate at 700 uM and IMP as second substrate with varying concentrations of 25 to 800 uM (reference value: 21.5 /s)
Method in brief: as §2

[7] = compound: O=S1(=O)C=C(Sc2nnc(-c3ccccc3)o2)c2ccccc21; assay: as §3
Method in brief: as §2

[8] = compound: COc1ccccc1-c1nnc(SC2=CS(=O)(=O)c3ccccc32)o1; assay: (§4) Inhibition of recombinant Cryptococcus neoformans His-tagged IMPDH expressed in Escherichia coli BL21 (DE3) at 10 uM assessed as Vmax for substrate using NAD as fixed substrate at 700 uM and IMP as second substrate with varying concentrations of 25 to 800 uM (reference value: 1.5 microM/min)
Method in brief: as §2

[9] = compound: O=S1(=O)C=C(Sc2nnc(-c3ccccc3)o2)c2ccccc21; assay: as §4
Method in brief: as §2

[10] = compound: COc1ccccc1-c1nnc(SC2=CS(=O)(=O)c3ccccc32)o1; assay: (§5) Inhibition of recombinant Cryptococcus neoformans His-tagged IMPDH expressed in Escherichia coli BL21 (DE3) at 10 uM assessed as Km for substrate using IMP as fixed substrate at 500 uM and NAD as second substrate with varying concentrations of 31.25 to 1300 uM (reference value: 257.5 +/- 23 microM)
Method in brief: as §2

[11] = compound: O=S1(=O)C=C(Sc2nnc(-c3ccccc3)o2)c2ccccc21; assay: as §5
Method in brief: as §2

[12] = substrate: COc1c(C)c2c(c(O)c1C/C=C(\C)CCC(=O)O)C(=O)OC2; conditions: Cryptococcus neoformans; 0.156 uM; remark: listed apart in the source
[13] = compound: COc1ccccc1-c1nnc(SC2=CS(=O)(=O)c3ccccc32)o1; assay: (§6) Inhibition of recombinant Cryptococcus neoformans His-tagged IMPDH expressed in Escherichia coli BL21 (DE3) at 0.3 uM assessed as Km for substrate using NAD as fixed substrate at 700 uM and IMP as second substrate with varying concentrations of 25 to 800 uM (reference value: 257.5 +/- 23 microM)
Method in brief: as §2

[14] = compound: O=S1(=O)C=C(Sc2nnc(-c3ccccc3)o2)c2ccccc21; assay: as §6
Method in brief: as §2

[15] = substrate: COc1c(C)c2c(c(O)c1C/C=C(\C)CCC(=O)O)C(=O)OC2; conditions: Cryptococcus neoformans; 0.039 uM
[16] = substrate: COc1c(C)c2c(c(O)c1C/C=C(\C)CCC(=O)O)C(=O)OC2; conditions: Cryptococcus neoformans; 0.156 uM; remark: listed apart in the source
[17] = substrate: COc1c(C)c2c(c(O)c1C/C=C(\C)CCC(=O)O)C(=O)OC2; conditions: Cryptococcus neoformans; 0.039 uM; remark: listed apart in the source
[18] = compound: COc1ccccc1-c1nnc(SC2=CS(=O)(=O)c3ccccc32)o1; assay: (§7) Inhibition of recombinant Cryptococcus neoformans His-tagged IMPDH expressed in Escherichia coli BL21 (DE3) at 2.5 uM assessed as Vmax for substrate using IMP as fixed substrate at 500 uM and NAD as second substrate with varying concentrations of 31.25 to 1300 uM (reference value: 1.5 microM/min)
Method in brief: as §2

[19] = compound: O=S1(=O)C=C(Sc2nnc(-c3ccccc3)o2)c2ccccc21; assay: as §7
Method in brief: as §2

[20] = compound: COc1ccccc1-c1nnc(SC2=CS(=O)(=O)c3ccccc32)o1; assay: (§8) Inhibition of recombinant Cryptococcus neoformans His-tagged IMPDH expressed in Escherichia coli BL21 (DE3) at 0.3 uM assessed as Vmax for substrate using NAD as fixed substrate at 700 uM and IMP as second substrate with varying concentrations of 25 to 800 uM (reference value: 1.5 microM/min)
Method in brief: as §2

[21] = compound: O=S1(=O)C=C(Sc2nnc(-c3ccccc3)o2)c2ccccc21; assay: as §8
Method in brief: as §2

[22] = compound: COc1ccccc1-c1nnc(SC2=CS(=O)(=O)c3ccccc32)o1; assay: (§9) Inhibition of recombinant Cryptococcus neoformans His-tagged IMPDH expressed in Escherichia coli BL21 (DE3) at 0.3 uM assessed as Km for substrate using IMP as fixed substrate at 500 uM and NAD as second substrate with varying concentrations of 31.25 to 1300 uM (reference value: 257.5 +/- 23 microM)
Method in brief: as §2

[23] = compound: O=S1(=O)C=C(Sc2nnc(-c3ccccc3)o2)c2ccccc21; assay: as §9
Method in brief: as §2

[24] = compound: COc1ccccc1-c1nnc(SC2=CS(=O)(=O)c3ccccc32)o1; assay: (§10) Inhibition of recombinant Cryptococcus neoformans His-tagged IMPDH expressed in Escherichia coli BL21 (DE3) at 2.5 uM assessed as Kcat for substrate using IMP as fixed substrate at 500 uM and NAD as second substrate with varying concentrations of 31.25 to 1300 uM (reference value: 21.5 /s)
Method in brief: as §2

[25] = compound: O=S1(=O)C=C(Sc2nnc(-c3ccccc3)o2)c2ccccc21; assay: as §10
Method in brief: as §2

[26] = compound: COc1ccccc1-c1nnc(SC2=CS(=O)(=O)c3ccccc32)o1; assay: (§11) Inhibition of recombinant Cryptococcus neoformans His-tagged IMPDH expressed in Escherichia coli BL21 (DE3) at 10 uM assessed as Km for substrate using NAD as fixed substrate at 700 uM and IMP as second substrate with varying concentrations of 25 to 800 uM (reference value: 257.5 +/- 23 microM)
Method in brief: as §2

[27] = compound: O=S1(=O)C=C(Sc2nnc(-c3ccccc3)o2)c2ccccc21; assay: as §11
Method in brief: as §2

B1: Inosine-5'-monophosphate dehydrogenase (Cryptococcus neoformans var. neoformans serotype D (strain JEC21 /ATCC MYA-565) (Filobasidiella neoformans)), Q5KP44 (protein)
chain: MADTNPNAPPRSDSLLNPADALKYLEEYPRGDGLSLQELMDSRKNGGLTYNDFLVLPGHISFPASDVSLQSRATKNIVLNTPFLSSPMDTVTEDRMAIALALHGGLGIIHHNCSAEEQAAMVRRVKKYENGFITDPLCLGPDATVGDVLEIKAKFGFCGVPITETGAPNSKLLGIVTGRDVQFQDAETPIKSVMTTEVVTGSSPITLEKANSLLRETKKGKLPIVDSNGHLVSLVARSDLLKNQNYPYASKVPESKQLYCGAAIGTRPGDKDRLKLLAEAGLDVVVLDSSQGDSVYQIEFIKWIKQTYPKIEIIAGNVVTREQAAQLIAAGADGLRIGMGSGSICITQEVMAVGRPQGTAVYAVAEFASRFGIPCIADGGIGNIGHIAKALALGASAVMMGGLLAGTTESPGEYFYHEGKRVKVYRGMGSIEAMEHTQRGSASGKRSILNLDNAATARYFSEADAVKVAQGVSGDVADKGSINKFVPYLFTGLQHSFQDAGVKSVSELHSCARSGSLRFELRTASAQLEGGVHGLNSYTKRLFA
- Vmax [1]: 0.3 µM/min
- kcat [2]: 1 s⁻¹
- kcat [3]: 1 s⁻¹
- Km [4]: 37 µM
- Km [5]: 53 µM
- kcat [6]: 1 s⁻¹
- kcat [7]: 0.9 s⁻¹
- Vmax [8]: 0.7 µM/min
- Vmax [9]: 0.6 µM/min
- Km [10]: 355 µM
- Km [11]: 386 µM
- kcat [12]: 0.25 s⁻¹
- Km [13]: 93 µM
- Km [14]: 92.5 µM
- kcat [15]: 0.9 s⁻¹
- Km [16]: 32 µM
- Vmax [17]: 0.9 µM/min
- Vmax [18]: 1.5 µM/min
- Vmax [19]: 1.3 µM/min
- Vmax [20]: 1.4 µM/min
- Vmax [21]: 1.1 µM/min
- Km [22]: 278 µM
- Km [23]: 307 µM
- kcat [24]: 1.5 s⁻¹
- kcat [25]: 1.3 s⁻¹
- Km [26]: 258 µM
- Km [27]: 316 µM
